Tests used:
Cannabinoid receptor 2 = Cannabinoid receptor 2 (Homo sapiens, UniProt P34972); assay: Displacement of [3H]WIN-55212-2 from human recombinant CB2 receptor expressed in CHO-K1 cell membrane; type: cell membranes
Outline: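 CB2 membranes were from CHO K-1 cells transfected with human CB2, prepared in TME buffer (pH 7.4) and incubated with 3 nM [3H]WIN55,212-2 in TME plus 0.5% fatty-acid-free BSA for 1 h at 30 °C. Bound label was filtered on PEI-soaked GF/B, washed with ice-cold buffer containing 0.1% BSA, and counted by scintillation. IC50 values are from single determinations.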

[1] = Selectivity for Sprague-Dawley rat CB1 receptor over human recombinant CB2 receptor
Outline: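 Selectivity is the ratio of the hCB2 IC50 to the rCB1 IC50. The hCB2 IC50 came from CHO-K1 membrane displacement of [3H]WIN55,212-2, and the rCB1 IC50 from rat cerebellar membrane binding. Both binding assays ran 1 h at 30 °C with filtration and scintillation counting.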

Cannabinoid receptor 1 [2] = biological target: Cannabinoid receptor 1 (Rattus norvegicus, UniProt P20272); assay: Displacement of [3H]CP-55940 from CB1 receptor in Sprague-Dawley rat cerebellar membrane; parameters: species or system Cerebellum
Sequence of Cannabinoid receptor 1 (Rattus norvegicus, UniProt P20272) (P20272 whole entry): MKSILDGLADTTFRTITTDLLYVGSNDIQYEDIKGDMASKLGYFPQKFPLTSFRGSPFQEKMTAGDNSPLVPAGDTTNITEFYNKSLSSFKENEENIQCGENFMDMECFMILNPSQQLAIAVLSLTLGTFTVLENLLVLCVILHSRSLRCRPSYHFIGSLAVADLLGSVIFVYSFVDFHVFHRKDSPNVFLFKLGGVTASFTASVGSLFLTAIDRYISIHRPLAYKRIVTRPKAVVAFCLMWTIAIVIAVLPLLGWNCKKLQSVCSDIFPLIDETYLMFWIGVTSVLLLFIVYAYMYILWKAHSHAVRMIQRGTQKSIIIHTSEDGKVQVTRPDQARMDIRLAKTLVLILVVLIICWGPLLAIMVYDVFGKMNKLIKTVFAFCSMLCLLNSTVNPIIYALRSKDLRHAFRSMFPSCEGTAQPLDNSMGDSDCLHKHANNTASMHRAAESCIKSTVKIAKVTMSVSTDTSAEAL
Outline: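 Membranes came from cerebella of male Sprague Dawley rats (200–300 g), homogenized in TME buffer (50 mM Tris–HCl, 1 mM EDTA, 3 mM MgCl2, pH 7.4) and spun at 48,000g for 30 min at 4 °C. They were incubated 1 h at 30 °C in TME with 0.5% fatty-acid-free BSA, then filtered on PEI-soaked GF/B, washed and counted by scintillation. IC50 values are from single determinations.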

Cannabinoid receptor 1 [3] = biological target: Cannabinoid receptor 1 (Homo sapiens, UniProt P21554); assay: Inverse agonist activity at human recombinant CB1 receptor expressed in CHO cells by luciferase reporter gene assay; type: functional, cell-based
Sequence of Cannabinoid receptor 1 (Homo sapiens, UniProt P21554) (P21554 whole entry): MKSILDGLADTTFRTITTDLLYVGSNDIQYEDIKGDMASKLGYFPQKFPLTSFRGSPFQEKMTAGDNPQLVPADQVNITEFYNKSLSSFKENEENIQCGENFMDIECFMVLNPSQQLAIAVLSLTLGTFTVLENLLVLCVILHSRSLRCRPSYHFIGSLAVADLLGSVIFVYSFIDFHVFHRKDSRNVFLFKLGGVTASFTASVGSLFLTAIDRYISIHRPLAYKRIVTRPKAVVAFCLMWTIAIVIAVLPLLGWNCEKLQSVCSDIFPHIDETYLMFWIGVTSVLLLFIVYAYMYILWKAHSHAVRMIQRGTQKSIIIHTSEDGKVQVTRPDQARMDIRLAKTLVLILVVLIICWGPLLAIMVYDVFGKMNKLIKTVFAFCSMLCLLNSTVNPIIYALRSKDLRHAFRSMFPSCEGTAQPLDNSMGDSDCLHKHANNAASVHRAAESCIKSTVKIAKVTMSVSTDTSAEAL

Sequence of Cannabinoid receptor 2 (P34972 whole entry): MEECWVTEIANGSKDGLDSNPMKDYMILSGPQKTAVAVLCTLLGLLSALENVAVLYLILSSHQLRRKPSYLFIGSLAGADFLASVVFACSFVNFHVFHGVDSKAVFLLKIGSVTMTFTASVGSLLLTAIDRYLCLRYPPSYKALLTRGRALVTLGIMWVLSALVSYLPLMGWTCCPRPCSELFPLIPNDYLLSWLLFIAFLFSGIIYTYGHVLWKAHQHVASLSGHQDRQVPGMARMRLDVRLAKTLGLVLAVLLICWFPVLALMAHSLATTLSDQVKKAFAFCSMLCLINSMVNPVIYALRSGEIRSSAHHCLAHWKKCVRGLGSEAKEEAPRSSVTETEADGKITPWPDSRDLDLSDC

Compound | IC50 (Cannabinoid receptor 2) [nM] | Ratio IC50 [1] | IC50 (Cannabinoid receptor 1 [2]) [nM] | IC50 (Cannabinoid receptor 1 [3]) [nM]
O=C(NC1CCCCC1)c1nn(-c2ccccc2Cl)c(-c2ccc(Br)cc2)c1Cn1cncn1 | 4060 | 2540 | 1.6 | 
O=C(c1nn(-c2ccccc2Cl)c(-c2ccc(Br)cc2)c1Cn1cncn1)N1CCN(c2cccc(Cl)c2)CC1 | 296 | 130 | 2.28 | 
O=C(NC1(c2ccc(Cl)cc2)CC1)c1nn(-c2ccccc2Cl)c(-c2ccc(Br)cc2)c1Cn1cncn1 | 2570 | 1510 | 1.7 | 
O=C(c1nn(-c2ccccc2Cl)c(-c2ccc(Br)cc2)c1Cn1cncn1)N1CCN(c2cccc(Cl)c2Cl)CC1 | 582 | 262 | 2.22 | 
C[C@@H]1CCCC[C@@H]1NC(=O)c1nn(-c2ccc(Cl)cc2Cl)c(-c2ccc(Cl)cc2)c1Cn1cncn1 (single isomer, unassigned) |  |  | 18.3 | 
O=C(NC1(C(F)(F)F)CC1)c1nn(-c2ccc(Cl)cc2Cl)c(-c2ccc(Cl)cc2)c1Cn1cncn1 |  |  | 4.5 | 
CC(NC(=O)c1nn(-c2ccccc2Cl)c(-c2ccc(Cl)cc2)c1Cn1cncn1)c1ccc(Cl)cc1Cl (configuration not stated) | 3330 | 1660 | 2 | 
CC(NC(=O)c1nn(-c2ccc(Cl)cc2Cl)c(-c2ccc(Br)cc2)c1Cn1cncn1)C(C)(C)C (configuration not stated) |  |  | 4.1 | 
O=C(NC1(c2ccccc2)CC1)c1nn(-c2ccccc2Cl)c(-c2ccc(Br)cc2)c1Cn1cncn1 | 3200 | 1620 | 1.98 | 
O=C(NC1CCCCC1)c1nn(-c2ccccc2Cl)c(-c2ccc(Cl)cc2)c1Cn1cncn1 |  |  | 6.6 | 
O=C(c1nn(-c2ccccc2Cl)c(-c2ccc(Cl)cc2)c1Cn1cncn1)N1CCN(c2cccc(Cl)c2)CC1 |  |  | 4.08 | 
CCN1CCCC1CNC(=O)c1nn(-c2ccc(Cl)cc2Cl)c(-c2ccc(Cl)cc2)c1Cn1cncn1 (configuration not stated) |  |  | 4020 | 
CC(C)(NC(=O)c1nn(-c2ccc(Cl)cc2Cl)c(-c2ccc(Br)cc2)c1Cn1cncn1)c1ccc(Cl)cc1 |  |  | 2.99 | 
O=C(NCC1CCCCC1)c1nn(-c2ccc(Cl)cc2Cl)c(-c2ccc(Br)cc2)c1Cn1cncn1 |  |  | 20.5 | 
O=C(NCc1ccccc1)c1nn(-c2ccc(Cl)cc2Cl)c(-c2ccc(Cl)cc2)c1Cn1cncn1 |  |  | 19.2 | 
C[C@H]1CC[C@H](NC(=O)c2nn(-c3ccc(Cl)cc3Cl)c(-c3ccc(Cl)cc3)c2Cn2cncn2)CC1 |  |  | 14.2 | 
CC1CCCC(C)N1NC(=O)c1nn(-c2ccc(Cl)cc2Cl)c(-c2ccc(Cl)cc2)c1Cn1cncn1 (configuration not stated) |  |  | 11.4 | 
O=C(NN1CCCCC1)c1nn(-c2ccc(Cl)cc2Cl)c(-c2ccc(Cl)cc2)c1Cn1cncn1 |  |  | 3.83 | 
CC(NC(=O)c1nn(-c2ccccc2Cl)c(-c2ccc(Br)cc2)c1Cn1cncn1)c1ccc(Br)cc1 (configuration not stated) | 1790 | 1630 | 1.1 | 2.51

Compound | IC50 (Cannabinoid receptor 2) [nM] | Ratio IC50 [1] | IC50 (Cannabinoid receptor 1 [2]) [nM] | IC50 (Cannabinoid receptor 1 [3]) [nM]
CN1CCN(C(=O)c2nn(-c3ccccc3Cl)c(-c3ccc(Cl)cc3)c2Cn2cncn2)CC1 |  |  | 961 | 
O=C(NCc1ccccn1)c1nn(-c2ccc(Cl)cc2Cl)c(-c2ccc(Cl)cc2)c1Cn1cncn1 |  |  | 74.8 | 
Cc1cccc(N2CCN(C(=O)c3nn(-c4ccccc4Cl)c(-c4ccc(Br)cc4)c3Cn3cncn3)CC2)c1C | 547 | 264 | 2.07 | 
O=C(NC1CCCCCC1)c1nn(-c2ccccc2Cl)c(-c2ccc(Br)cc2)c1Cn1cncn1 |  |  | 2.7 | 
O=C(NN1CCCCC1)c1nn(-c2ccccc2Cl)c(-c2ccc(Br)cc2)c1Cn1cncn1 |  |  | 5.23 | 
O=C(NN1CCCCCC1)c1nn(-c2ccc(Cl)cc2Cl)c(-c2ccc(Br)cc2)c1Cn1cncn1 |  |  | 8.23 | 
Cc1cccc(N2CCN(C(=O)c3nn(-c4ccc(Cl)cc4Cl)c(-c4ccc(Br)cc4)c3Cn3cncn3)CC2)c1C |  |  | 3.8 | 
O=C(NC1CCCCC1)c1nn(-c2ccc(Cl)cc2Cl)c(-c2ccc(Cl)cc2)c1Cn1cncn1 |  |  | 3.77 | 
O=C(NC1(c2ccc(Cl)cc2)CC1)c1nn(-c2ccc(Cl)cc2Cl)c(-c2ccc(Cl)cc2)c1Cn1cncn1 |  |  | 5.09 | 
CC(NC(=O)c1nn(-c2ccc(Cl)cc2Cl)c(-c2ccc(Cl)cc2)c1Cn1cncn1)c1ccc(Cl)cc1Cl (configuration not stated) |  |  | 2.6 | 
CC(NC(=O)c1nn(-c2ccccc2Cl)c(-c2ccc(Cl)cc2)c1Cn1cncn1)c1ccc(Br)cc1 (configuration not stated) | 3510 | 1950 | 1.8 | 
O=C(NC1(c2ccccc2)CC1)c1nn(-c2ccccc2Cl)c(-c2ccc(Cl)cc2)c1Cn1cncn1 |  |  | 5.81 | 
CC(C)(NC(=O)c1nn(-c2ccc(Cl)cc2Cl)c(-c2ccc(Cl)cc2)c1Cn1cncn1)c1ccc(Cl)cc1 |  |  | 3.33 | 
CC(NC(=O)c1nn(-c2ccccc2Cl)c(-c2ccc(Br)cc2)c1Cn1cncn1)c1ccc(Cl)cc1Cl (configuration not stated) | 2420 | 1100 | 2.2 | 
O=C(NNC(=O)C1(c2ccc(Cl)cc2)CC1)c1nn(-c2ccc(Cl)cc2Cl)c(-c2ccc(Cl)cc2)c1Cn1cncn1 |  |  | 44.5 | 
CC(NC(=O)c1nn(-c2ccc(Cl)cc2Cl)c(-c2ccc(Br)cc2)c1Cn1cncn1)c1ccc(Br)cc1 (configuration not stated) | 6480 | 4630 | 1.4 | 28.2
CCC(C)(C)NC(=O)c1nn(-c2ccccc2Cl)c(-c2ccc(Br)cc2)c1Cn1cncn1 |  |  | 8.99 | 
O=C(NC1(C(F)(F)F)CCC1)c1nn(-c2ccccc2Cl)c(-c2ccc(Br)cc2)c1Cn1cncn1 |  |  | 7.48 | 
O=C(NC1(C(F)(F)F)CCC1)c1nn(-c2ccccc2Cl)c(-c2ccc(Cl)cc2)c1Cn1cncn1 |  |  | 5.14 | 
